Screens as filed in PubChem BioAssay.
Most compounds without a hit are left out; they make up all but 2.7% or so of the library.
RBBP9 inhibitor = blocks human serine hydrolase RBBP9; recombinant RBBP9, FP-Rh probe fluorescence polarization; inhibition, % at 7.94 µM; 220,000 tested, 0.2% active; AID 1515;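 active = inhibition above the campaign mean of all tested compounds plus 3 SD, cut at about 14% in these data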;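 note: plate controls were DMSO wells with RBBP9 for no effect and wells lacking RBBP9 protein for full effect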
Target sequence (O75884 whole entry, looked up): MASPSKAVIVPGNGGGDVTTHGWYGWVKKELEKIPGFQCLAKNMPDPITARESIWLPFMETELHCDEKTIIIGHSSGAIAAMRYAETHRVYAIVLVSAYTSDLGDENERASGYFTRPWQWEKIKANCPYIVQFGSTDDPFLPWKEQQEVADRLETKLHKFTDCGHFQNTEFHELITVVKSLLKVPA
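System: RBBP9 protein | Quantity: 2.5 µM RBBP9 dispensing solution, before mixing | Reagent: FP-Rh probe, 375 nM dispensing solution | Timing: Enzyme-compound preincubation 30 min, then probe labeling 45 min, 25 °C | Measured by: Fluorescence polarization | Read-out: % inhibition | Replication: One well per compound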
PfM18AAP inh = PfM18AAP enzyme inhibition; AID 1822; recombinant PfM18AAP, H-Glu-NHMec fluorogenic cleavage; 290,000 tested, 1.2% active; inhibition, % at 7.35 µM;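 active = inhibition above the campaign mean inhibition over all tested compounds plus 3 SD, cut at about 28% in these data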;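 note: 0% = plate median of test compound wells and 100% = 2 mM ZnCl2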
p97 ATPase inh = blocks human p97 ATPase activity. P55072. recombinant p97 ATPase, Kinase-Glo ATP luminescence, 3 h. inhibition, % at 8 µM. 220,000 tested, 0.42% active. AID 1481; in the data active = inhibition above about 15%;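 note: 0% = DMSO vehicle and 100% = wells lacking enzyme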
TNF necrop inh = blocks TNF-alpha induced death of Jurkat FADD-/- cells; Jurkat FADD-/- TNF necroptosis rescue, ATP luminescence, 24 h; 0 = TNF only, 100 = no-TNF cells; activation (protection from cell death), % at 10 µM; 220,000 tested, 0.068% active; AID 463075;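 active = activation, meaning protection from cell death, of at least 50% relative to plate controls; inactive = activation below 50%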;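 note: necroptosis triggered by 40 ng/mL TNF-alpha added together with compound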
Wee1 degr inh = inhibitors of human Wee1 degradation. HeLa Luc-Wee1K328M stability, luciferase luminescence; 100% = proteasome inhibitor MG132 effect. reporter increase, % at 5 µM. 220,000 tested, 1.2% active. AID 1321;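 active = activation above the mean of all tested compounds plus 3 SD, set per screening run, cut at about 8.8% in these data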;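 note: cells exposed to compound for 20 h before luminescence read; 0% = DMSO alone and 100% = MG132 at 30 µM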
L929 necroptosis = L929 zVAD cell death inhibition; viability rescue, % at 10 µM; 220,000 tested, 0.38% active; L929 zVAD necroptosis rescue, ATP luminescence, 24 h; with zVAD 60 µM;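 active = activation, scaled between plate controls, above about 75%, limit read from the data; inactive = activation under that limit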;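 note: 0% = zVAD with DMSO and 100% = DMSO alone without zVAD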
Wee1 degr conf = human Wee1 degradation inhibition, confirmation. HeLa Luc-Wee1K328M degradation, luminescence; vehicle 0%, proteasome-blocked wells 100%. activation, % at 5 µM. 1,100 tested, 4% active. shares compounds with Wee1 degr inh; in the data active = activation above about 8.9%
The depositor's hits bear a star; nt = not tested or not shown.

SMILES	RBBP9 inhibitor	PfM18AAP inh	p97 ATPase inh	TNF necrop inh	Wee1 degr inh	L929 necroptosis	Wee1 degr conf
CC1c2ccsc2CCN1C(=O)NC(=O)c1ccc(Cl)cc1 (centres undefined)	-7	2	-1	1	14*	1	-1
COc1ccc(Cc2nnc(N/N=C/c3ccc(O)cc3)[nH]c2=O)cc1OC	6	10	4	-10	-2	47	nt
N#Cc1ncc(Cl)c2ccccc12	-3	-8	-7	-1	1	0	nt
Cc1ccc(NC(=O)CSc2nnc(CNC(=O)c3cccs3)o2)cc1	-10	-1	5	0	-1	2	nt
COc1ccc(OC)c(N(CC(=O)NCC2CCCO2)S(=O)(=O)c2ccccc2)c1 (centres undefined)	nt	0	nt	nt	nt	nt	nt
O=C(CC1C(=O)N(c2ccccc2)C(=S)N1c1ccccc1)c1ccc(Br)cc1 (centres undefined)	-9	6	5	5	67*	1	1
CNS(=O)(=O)c1cccc(C(=O)OCC(=O)Nc2ccc(Cl)cn2)c1	1	0	6	1	12*	0	1
COc1cc(C(=O)NCC(=O)OCC(=O)c2ccc[nH]2)cc(OC)c1OC	-9	0	0	-1	14*	0	-1
O=C(O)c1cccc(-n2cccc2/C=C2/NC(=O)N(c3cccc(Cl)c3)C2=O)c1	-2	11	10	1	3	0	nt
COc1ccccc1NC(=O)c1ccc(NC(=O)CSc2ncn[nH]2)cc1	-2	5	6	0	-2	0	nt
Cc1ccc(NC(=O)NNC(=O)C2CCN(Cc3ccc(F)cc3Cl)CC2)cc1	-9	4	4	1	-3	1	nt
Cc1cc(Cl)ccc1-n1c(-c2cccnc2)n[nH]c1=S	-5	20	-2	-1	-3	0	nt
O=C(Nc1ccc(Cl)c(Cl)c1)Nc1nccs1	-18	4	-1	-13	14*	1	25*
CC1=NN(Cc2ccccc2)C(=O)C1C(c1ccccc1)C(C#N)C#N (centres undefined)	4	1	1	-8	-2	0	nt
CC(C)NC(=S)N/N=C/c1ccc(N2CCOCC2)cc1	-4	-5	-5	1	-1	0	nt
O=C(C1=C[C@@H](c2coc3ccccc3c2=O)C[C@@H](OCc2ccc(CO)cc2)O1)N1CCN(Cc2ccc3c(c2)OCO3)CC1	4	-2	5	1	23*	1	-2
CC(=O)c1ccc(NC(=O)CSc2nnc(Cn3cnc4ccccc43)o2)cc1	-1	1	3	0	16*	1	2
O=C(NCc1ccccc1F)c1ccncc1	nt	-17	nt	nt	nt	nt	nt
Cc1ccc(N(CC(=O)NC(C)C)C(=O)CCC(=O)Nc2nccs2)c(C)c1	nt	-3	nt	nt	nt	nt	nt
CC1CCc2c(cnc3ncnn23)C1 (centres undefined)	-3	2	4	0	-2	1	nt
CCCCOC(=O)c1ccccc1N1C(=O)C2C3CCC(C3)C2C1=O (centres undefined)	-2	6	1	0	12*	0	-2
COc1ccccc1CNC(=O)Cn1cc(Br)ccc1=O	nt	1	nt	nt	nt	nt	nt
CCC(=O)Nc1nc(C)c(-c2csc(Nc3cccc(C(=O)O)c3)n2)s1	3	11	12	0	1	32	nt
COCCNc1c(-c2cc3ccc(C)c(C)c3[nH]c2=O)nc2ccccn12	-6	10	4	1	13*	-1	2
COc1cc([N+](=O)[O-])ccc1NC(=O)CCCOc1cc(C)ccc1C	-5	0	-3	0	13*	1	0
SMILES	RBBP9 inhibitor	PfM18AAP inh	p97 ATPase inh	TNF necrop inh	Wee1 degr inh	L929 necroptosis	Wee1 degr conf
O=C(/C=C/c1ccccc1)Nc1ccc(Cl)cn1	1	-3	4	4	11*	34	9.0*
CCCn1ncc(CN2CCN(Cc3ccc(C)o3)C(CCO)C2)c1C (centres undefined)	-8	3	4	-1	11*	0	2
Cc1ccc2[nH]c(C(=O)NN=C3CCCCC3)c(-c3ccccc3)c2c1	-10	4	-1	0	16*	5	4
O=C(NCc1ccc(F)cc1F)Nc1cnccc1C(F)(F)F	nt	1	nt	nt	nt	nt	nt
O=C(Nc1ccc(N2CCOCC2)c([N+](=O)[O-])c1)c1ccco1	-5	4	-3	0	11*	1	1
COc1ccc(N(CC(=O)O)S(=O)(=O)c2ccc(C)cc2)cc1Cl	-8	-1	7	0	0	28	nt
